The M2OR odorant receptor database

Columns and labels:
Conditions in all cases: stereoisomer not certain
OR2K2 (Homo sapiens) = OR2K2 (Homo sapiens) (UniProt Q8NGT1)
How it was run: (§1)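 Transient luciferase assays in mammalian cell lines were common, though methods varied by source. The values come from published papers and their supplementary material, with extra details from the original authors when needed. Responsive refers to a measured signal the original authors judged statistically different from baseline, and non-responsive (inactive) to the remainder.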

OR2L13 (Homo sapiens) = target: T1, OR2L13 (Homo sapiens) (UniProt Q8N349)
T1 sequence (whole entry): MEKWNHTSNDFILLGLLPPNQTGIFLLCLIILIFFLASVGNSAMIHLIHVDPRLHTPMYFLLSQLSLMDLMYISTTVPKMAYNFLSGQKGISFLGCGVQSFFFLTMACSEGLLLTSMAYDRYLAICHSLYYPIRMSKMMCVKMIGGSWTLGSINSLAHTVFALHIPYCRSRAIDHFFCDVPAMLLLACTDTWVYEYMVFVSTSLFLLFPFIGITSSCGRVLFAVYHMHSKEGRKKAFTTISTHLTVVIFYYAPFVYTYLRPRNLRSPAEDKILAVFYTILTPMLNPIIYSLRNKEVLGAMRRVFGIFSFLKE
How it was run: as §1

OR2L3 (Homo sapiens) = OR2L3 (Homo sapiens) (UniProt Q8NG85)
How it was run: as §1

OR2L5 (Homo sapiens) = OR2L5 (Homo sapiens) (UniProt Q8NG80)
How it was run: as §1

OR2L8 (Homo sapiens) = OR2L8 (Homo sapiens) (UniProt Q8NGY9)
How it was run: as §1

OR2M2 (Homo sapiens) = OR2M2 (Homo sapiens) (UniProt Q96R28)
How it was run: as §1

OR2M3 (Homo sapiens) = target: T2, OR2M3 (Homo sapiens) (UniProt Q8NG83)
T2 sequence (whole entry): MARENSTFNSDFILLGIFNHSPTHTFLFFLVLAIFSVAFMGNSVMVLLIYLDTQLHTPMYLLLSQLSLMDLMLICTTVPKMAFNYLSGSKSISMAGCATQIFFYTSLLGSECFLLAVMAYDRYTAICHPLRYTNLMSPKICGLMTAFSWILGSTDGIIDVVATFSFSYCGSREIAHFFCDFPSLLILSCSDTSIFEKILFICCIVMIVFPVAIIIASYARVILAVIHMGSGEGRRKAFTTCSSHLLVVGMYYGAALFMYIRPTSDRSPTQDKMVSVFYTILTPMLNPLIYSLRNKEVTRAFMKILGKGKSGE
How it was run: as §1

OR2M5 (Homo sapiens) = OR2M5 (Homo sapiens) (UniProt A3KFT3)
How it was run: as §1

OR2M7 (Homo sapiens) = target: T3, OR2M7 (Homo sapiens) (UniProt Q8NG81)
T3 sequence (whole entry): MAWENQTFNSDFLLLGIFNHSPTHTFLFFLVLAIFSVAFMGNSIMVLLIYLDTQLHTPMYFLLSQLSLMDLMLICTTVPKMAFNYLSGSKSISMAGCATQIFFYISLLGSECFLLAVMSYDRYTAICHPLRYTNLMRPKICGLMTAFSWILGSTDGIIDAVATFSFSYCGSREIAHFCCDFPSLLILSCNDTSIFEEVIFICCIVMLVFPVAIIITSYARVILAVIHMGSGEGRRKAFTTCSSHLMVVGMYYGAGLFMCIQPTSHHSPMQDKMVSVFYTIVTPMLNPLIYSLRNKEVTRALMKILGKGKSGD
How it was run: as §1

OR2S2 (Homo sapiens) = OR2S2 (Homo sapiens) (UniProt Q9NQN1)
How it was run: as §1

OR2T1 (Homo sapiens) = OR2T1 (Homo sapiens) (UniProt O43869)
How it was run: as §1

OR2T10 (Homo sapiens) = target: T4, OR2T10 (Homo sapiens) (UniProt Q8NGZ9)
T4 sequence (whole entry): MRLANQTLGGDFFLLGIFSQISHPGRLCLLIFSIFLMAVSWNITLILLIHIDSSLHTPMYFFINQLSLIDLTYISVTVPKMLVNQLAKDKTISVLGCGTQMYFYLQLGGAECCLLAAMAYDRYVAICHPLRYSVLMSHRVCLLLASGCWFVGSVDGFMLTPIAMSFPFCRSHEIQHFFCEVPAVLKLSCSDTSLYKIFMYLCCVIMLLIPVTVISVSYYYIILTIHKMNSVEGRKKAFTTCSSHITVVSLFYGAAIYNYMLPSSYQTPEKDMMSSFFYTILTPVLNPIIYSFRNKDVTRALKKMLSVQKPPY
How it was run: as §1

OR2T11 (Homo sapiens) = OR2T11 (Homo sapiens) (UniProt Q8NH01)
How it was run: as §1

OR2T12 (Homo sapiens) = OR2T12 (Homo sapiens) (UniProt Q8NG77)
How it was run: as §1

OR2J3 [1] = tested on: OR2J3
How it was run: as §1
Target sequence in this assay (as listed by the source): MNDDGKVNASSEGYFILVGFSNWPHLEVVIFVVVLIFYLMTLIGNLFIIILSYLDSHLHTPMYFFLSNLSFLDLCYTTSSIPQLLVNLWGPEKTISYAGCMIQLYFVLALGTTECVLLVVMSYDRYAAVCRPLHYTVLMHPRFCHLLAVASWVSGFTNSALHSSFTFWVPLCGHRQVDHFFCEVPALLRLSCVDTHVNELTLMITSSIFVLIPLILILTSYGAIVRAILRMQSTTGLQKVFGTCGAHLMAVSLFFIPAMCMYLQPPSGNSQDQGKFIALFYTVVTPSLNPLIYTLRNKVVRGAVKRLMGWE

OR2L2 (Homo sapiens) = OR2L2 (Homo sapiens) (UniProt Q8NH16)
How it was run: as §1

OR2M4 (Homo sapiens) = target: T5, OR2M4 (Homo sapiens) (UniProt Q96R27)
T5 sequence (whole entry): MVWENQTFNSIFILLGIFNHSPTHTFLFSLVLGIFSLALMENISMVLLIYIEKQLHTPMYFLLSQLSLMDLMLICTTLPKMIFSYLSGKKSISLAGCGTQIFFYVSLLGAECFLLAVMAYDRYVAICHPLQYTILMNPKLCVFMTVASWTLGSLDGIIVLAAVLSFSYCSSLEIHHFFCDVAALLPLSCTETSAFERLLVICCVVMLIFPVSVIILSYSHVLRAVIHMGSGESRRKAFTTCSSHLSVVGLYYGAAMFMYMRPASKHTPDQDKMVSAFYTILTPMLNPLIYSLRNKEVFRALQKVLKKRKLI
How it was run: as §1

OR2M5 D11G = tested on: OR2M5 D11G
How it was run: as §1

OR2J3 [2] = tested on: OR2J3; remark: listed apart in the source
How it was run: as §1
Target sequence in this assay (as listed by the source): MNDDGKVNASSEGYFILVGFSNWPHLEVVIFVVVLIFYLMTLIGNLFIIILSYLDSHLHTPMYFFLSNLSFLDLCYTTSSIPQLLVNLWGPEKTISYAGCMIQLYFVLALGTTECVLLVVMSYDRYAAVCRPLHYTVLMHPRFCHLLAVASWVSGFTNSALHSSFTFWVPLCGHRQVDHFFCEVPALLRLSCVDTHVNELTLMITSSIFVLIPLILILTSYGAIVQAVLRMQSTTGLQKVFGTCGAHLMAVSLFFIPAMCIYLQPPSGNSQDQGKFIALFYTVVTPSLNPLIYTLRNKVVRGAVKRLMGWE

OR2J3 [3] = tested on: OR2J3; remark: listed apart in the source
How it was run: as §1
Target sequence in this assay (as listed by the source): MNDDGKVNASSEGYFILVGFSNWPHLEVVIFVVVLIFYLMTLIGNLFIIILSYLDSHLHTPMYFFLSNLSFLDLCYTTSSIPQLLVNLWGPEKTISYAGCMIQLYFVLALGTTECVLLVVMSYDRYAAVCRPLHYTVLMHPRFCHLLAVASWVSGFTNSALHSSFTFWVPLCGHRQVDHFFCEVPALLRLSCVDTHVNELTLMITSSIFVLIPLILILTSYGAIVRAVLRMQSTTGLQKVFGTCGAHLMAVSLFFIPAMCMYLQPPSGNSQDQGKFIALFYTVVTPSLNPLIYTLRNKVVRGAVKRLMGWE

Measured: odorant receptor agonist call;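 further: active if original authors judged signal statistically different from baseline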

Sequence of OR2M5 (Homo sapiens) (A3KFT3 whole entry): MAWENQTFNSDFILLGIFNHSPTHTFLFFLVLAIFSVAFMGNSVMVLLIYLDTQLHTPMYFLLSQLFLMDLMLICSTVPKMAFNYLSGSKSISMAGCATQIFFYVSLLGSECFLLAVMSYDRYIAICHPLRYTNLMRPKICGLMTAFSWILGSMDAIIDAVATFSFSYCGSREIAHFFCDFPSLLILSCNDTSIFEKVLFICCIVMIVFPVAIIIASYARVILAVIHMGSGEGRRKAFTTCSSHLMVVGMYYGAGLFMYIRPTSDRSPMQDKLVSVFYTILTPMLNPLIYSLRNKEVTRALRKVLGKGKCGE
Sequence of OR2T11 (Homo sapiens) (Q8NH01 whole entry): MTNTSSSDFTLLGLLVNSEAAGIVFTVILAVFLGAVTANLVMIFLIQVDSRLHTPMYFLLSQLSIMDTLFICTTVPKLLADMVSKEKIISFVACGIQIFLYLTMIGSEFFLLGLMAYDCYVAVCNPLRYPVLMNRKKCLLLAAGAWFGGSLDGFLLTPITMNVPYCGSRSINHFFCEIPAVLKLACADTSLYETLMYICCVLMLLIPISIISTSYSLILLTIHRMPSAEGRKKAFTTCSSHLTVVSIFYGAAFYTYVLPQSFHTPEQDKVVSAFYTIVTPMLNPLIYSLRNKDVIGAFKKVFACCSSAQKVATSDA
Sequence of OR2T12 (Homo sapiens) (Q8NG77 whole entry): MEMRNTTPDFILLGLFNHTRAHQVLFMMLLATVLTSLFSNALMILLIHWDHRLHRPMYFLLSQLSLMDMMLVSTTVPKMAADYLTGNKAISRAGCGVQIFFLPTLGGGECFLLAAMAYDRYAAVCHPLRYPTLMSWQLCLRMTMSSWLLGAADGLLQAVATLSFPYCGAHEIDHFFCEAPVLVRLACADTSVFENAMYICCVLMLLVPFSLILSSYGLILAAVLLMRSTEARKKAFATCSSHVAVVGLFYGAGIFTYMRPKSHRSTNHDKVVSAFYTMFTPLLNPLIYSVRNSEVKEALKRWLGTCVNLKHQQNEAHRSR
Sequence of OR2M2 (Homo sapiens) (Q96R28 whole entry): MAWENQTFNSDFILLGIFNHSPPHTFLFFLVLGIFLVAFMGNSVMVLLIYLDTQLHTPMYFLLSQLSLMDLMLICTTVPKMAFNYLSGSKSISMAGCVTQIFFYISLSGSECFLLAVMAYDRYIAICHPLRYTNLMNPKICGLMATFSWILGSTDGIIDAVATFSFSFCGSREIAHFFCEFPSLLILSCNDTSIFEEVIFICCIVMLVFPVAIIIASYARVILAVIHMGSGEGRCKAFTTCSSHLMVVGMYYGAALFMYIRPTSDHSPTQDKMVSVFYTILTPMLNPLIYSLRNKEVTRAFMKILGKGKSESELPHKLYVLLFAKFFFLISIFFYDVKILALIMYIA
Sequence of OR2L5 (Homo sapiens) (Q8NG80 whole entry): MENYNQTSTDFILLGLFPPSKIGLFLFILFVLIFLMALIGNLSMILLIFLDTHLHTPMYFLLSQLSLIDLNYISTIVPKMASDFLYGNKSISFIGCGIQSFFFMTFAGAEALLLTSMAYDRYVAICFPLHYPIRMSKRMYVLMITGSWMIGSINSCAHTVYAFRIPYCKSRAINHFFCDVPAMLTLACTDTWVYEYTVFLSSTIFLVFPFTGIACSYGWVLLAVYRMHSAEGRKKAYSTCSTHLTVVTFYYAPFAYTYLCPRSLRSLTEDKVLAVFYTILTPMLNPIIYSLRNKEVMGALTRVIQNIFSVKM
Sequence of OR2K2 (Homo sapiens) (Q8NGT1 whole entry): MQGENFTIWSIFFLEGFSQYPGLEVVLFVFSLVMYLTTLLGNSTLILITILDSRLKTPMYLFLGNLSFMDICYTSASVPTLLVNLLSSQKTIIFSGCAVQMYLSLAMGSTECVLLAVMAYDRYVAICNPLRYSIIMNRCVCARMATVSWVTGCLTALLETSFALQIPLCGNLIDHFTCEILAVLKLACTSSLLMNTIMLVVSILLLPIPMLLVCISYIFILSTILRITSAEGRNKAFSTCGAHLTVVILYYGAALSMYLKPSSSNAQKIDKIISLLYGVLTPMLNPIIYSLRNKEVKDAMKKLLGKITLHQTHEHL
Sequence of OR2T1 (Homo sapiens) (O43869 whole entry): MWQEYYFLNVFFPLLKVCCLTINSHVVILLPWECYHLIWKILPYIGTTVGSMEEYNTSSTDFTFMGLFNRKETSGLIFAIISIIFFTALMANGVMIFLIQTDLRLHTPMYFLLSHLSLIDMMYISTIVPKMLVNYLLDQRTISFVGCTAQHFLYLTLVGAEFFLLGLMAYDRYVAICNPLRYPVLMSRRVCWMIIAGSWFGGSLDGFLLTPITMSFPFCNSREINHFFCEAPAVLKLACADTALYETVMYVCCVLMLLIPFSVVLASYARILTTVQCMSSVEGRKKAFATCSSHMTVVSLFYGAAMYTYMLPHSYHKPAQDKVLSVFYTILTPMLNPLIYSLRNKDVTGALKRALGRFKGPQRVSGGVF
Sequence of OR2L8 (Homo sapiens) (Q8NGY9 whole entry): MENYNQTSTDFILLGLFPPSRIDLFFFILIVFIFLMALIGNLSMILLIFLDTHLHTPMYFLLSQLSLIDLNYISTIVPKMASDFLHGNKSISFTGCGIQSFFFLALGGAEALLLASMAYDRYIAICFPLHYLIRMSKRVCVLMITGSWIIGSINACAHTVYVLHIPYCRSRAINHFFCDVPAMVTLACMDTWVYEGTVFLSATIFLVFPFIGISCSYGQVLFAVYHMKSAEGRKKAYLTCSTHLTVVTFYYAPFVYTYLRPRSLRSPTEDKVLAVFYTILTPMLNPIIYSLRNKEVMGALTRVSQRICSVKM
Sequence of OR2S2 (Homo sapiens) (Q9NQN1 whole entry): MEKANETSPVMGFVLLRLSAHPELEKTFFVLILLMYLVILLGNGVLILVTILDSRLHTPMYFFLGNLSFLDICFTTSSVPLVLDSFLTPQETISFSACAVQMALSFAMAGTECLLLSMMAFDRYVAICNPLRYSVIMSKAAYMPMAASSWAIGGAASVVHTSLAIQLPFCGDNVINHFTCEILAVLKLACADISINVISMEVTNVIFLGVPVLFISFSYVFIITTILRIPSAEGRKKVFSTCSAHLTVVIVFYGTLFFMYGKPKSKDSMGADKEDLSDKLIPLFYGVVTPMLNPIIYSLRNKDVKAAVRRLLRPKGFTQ
Sequence of OR2L3 (Homo sapiens) (Q8NG85 whole entry): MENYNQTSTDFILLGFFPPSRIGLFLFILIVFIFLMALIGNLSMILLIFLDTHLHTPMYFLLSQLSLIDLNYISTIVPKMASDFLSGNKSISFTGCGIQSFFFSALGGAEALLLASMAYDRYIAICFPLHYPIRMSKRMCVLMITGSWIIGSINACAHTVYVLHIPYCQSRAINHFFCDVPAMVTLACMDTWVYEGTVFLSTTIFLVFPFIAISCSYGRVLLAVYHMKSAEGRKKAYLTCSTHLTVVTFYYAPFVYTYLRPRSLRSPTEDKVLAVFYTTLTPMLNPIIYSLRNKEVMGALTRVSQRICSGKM
Sequence of OR2L2 (Homo sapiens) (Q8NH16 whole entry): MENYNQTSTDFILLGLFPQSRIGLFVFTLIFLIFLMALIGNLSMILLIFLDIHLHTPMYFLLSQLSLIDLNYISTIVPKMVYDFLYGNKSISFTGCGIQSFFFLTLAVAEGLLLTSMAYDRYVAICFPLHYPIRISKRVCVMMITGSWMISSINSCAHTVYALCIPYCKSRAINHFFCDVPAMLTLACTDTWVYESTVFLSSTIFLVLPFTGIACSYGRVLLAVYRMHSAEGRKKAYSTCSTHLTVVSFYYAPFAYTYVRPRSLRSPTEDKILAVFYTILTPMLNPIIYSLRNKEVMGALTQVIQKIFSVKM
Sequence of OR2M5 D11G (as listed by the source, stated change not applied): as the sequence (A3KFT3 whole entry) above, with D11G counted along it

Cc1c([N+](=O)[O-])c(C)c([N+](=O)[O-])c(C(C)(C)C)c1[N+](=O)[O-]
not listed: OR2J3 [1] | OR2L2 (Homo sapiens) | OR2M4 (Homo sapiens) | OR2M5 D11G | OR2J3 [2] | OR2J3 [3]
inactive: all other assays above

CCC1CCC(=O)O1 (centres undefined)
inactive: OR2M7 (Homo sapiens)

C=CCOC(=O)Cc1ccccc1
not listed: OR2J3 [2] | OR2J3 [3]
inactive: all other assays above

COc1ccc(C=O)cc1
inactive: OR2L13 (Homo sapiens) | OR2M3 (Homo sapiens)

C=CCSSCC=C
inactive: OR2M3 (Homo sapiens)

CSSC
inactive: OR2M3 (Homo sapiens)

Cc1ccccc1O
inactive: OR2M3 (Homo sapiens)

CCOC(=O)Cc1ccccc1
inactive: OR2M3 (Homo sapiens)

O=C(O)Cc1ccccc1
inactive: OR2M3 (Homo sapiens)

Cc1cccc(C)c1
inactive: OR2L13 (Homo sapiens)

O=c1cc(O)c2ccccc2o1
inactive: OR2M7 (Homo sapiens)

SCc1ccco1
inactive: OR2M3 (Homo sapiens)

O=CC=Cc1ccccc1
active: OR2J3 [2] | OR2J3 [1] | OR2J3 [3] | OR2M4 (Homo sapiens) | OR2T10 (Homo sapiens)

C=CCc1ccccc1
inactive: OR2M7 (Homo sapiens)

Cc1ccc(O)c(C)c1
inactive: OR2M3 (Homo sapiens)

C=CCc1ccc(OC)cc1
inactive: OR2M3 (Homo sapiens) | OR2T10 (Homo sapiens)

O=Cc1ccccc1
inactive: OR2M4 (Homo sapiens) | OR2T10 (Homo sapiens)
